Measurements published in ChEMBL document CHEMBL1146375, “Synthetic studies on novel benzimidazolopeptides with antimicrobial, cytotoxic and anthelmintic potential” (2007).
Values after ≈ are worked out from the molar mass of the structure shown.

Columns and labels:
Bacillus subtilis [1] = assay: Antibacterial activity against Bacillus subtilis NCIM 2063 after 18 hrs by disc diffusion method; type: functional
Summary of the method: (§1)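 Modified Kirby-Bauer disc diffusion. Plates inoculated with spore suspension (about 6 × 10⁴ spores mL^-1). Sterile 6 mm paper discs carried test samples at 10 mg mL^-1; ciprofloxacin disc as reference, DMF disc as negative control. Plates held 18 h at 37 °C. Inhibition zone diameters (mm) averaged over triplicate sets.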

Staphylococcus aureus [2] = assay: Antibacterial activity against Staphylococcus aureus NCIM 2079 after 18 hrs by disc diffusion method; type: functional; summary of the method: as §1
Pseudomonas aeruginosa [3] = assay: Antibacterial activity against Pseudomonas aeruginosa NCIM 2034 after 18 hrs by disc diffusion method; type: functional; summary of the method: as §1
Escherichia coli [4] = assay: Antibacterial activity against Escherichia coli NCIM 2065 after 18 hrs by disc diffusion method; type: functional; summary of the method: as §1
Candida albicans [5] = assay: Antifungal activity against Candida albicans MUCC 29 after 48 hrs by disc diffusion method; type: functional
Summary of the method: (§2)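 Agar well diffusion on plates inoculated with spore suspension in normal saline from cultures on Sabouraud's broth. Wells punched and loaded with test samples or griseofulvin at 10 mg mL^-1, with DMSO as negative control. Incubated 48 h at 37 °C.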

Microsporum audouinii [6] = assay: Antifungal activity against Microsporum audouinii MUCC 545 after 48 hrs by disc diffusion method; type: functional; summary of the method: as §2
Trichophyton benhamiae [7] = assay: Antifungal activity against Trichophyton mentagrophytes MUCC 665 after 48 hrs by disc diffusion method; type: functional, Arthroderma benhamiae; summary of the method: as §2
Aspergillus niger = assay: Antifungal activity against Aspergillus niger MUCC 177 after 48 hrs by disc diffusion method; type: functional; summary of the method: as §2
Bacillus subtilis [8] = assay: Antibacterial activity against Bacillus subtilis NCIM 2063 after 18 hrs by tube dilution method; type: functional; settings: NCIM 2063, 18 h
Summary of the method: (§3)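 Tube dilution MIC. Stock diluted in sterile broth to seven concentrations from 200 to 3.1 […]. Each tube inoculated with one loopful of test bacterium and incubated 18 h at 37 °C. MIC read from presence or absence of growth.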

Staphylococcus aureus [9] = assay: Antibacterial activity against Staphylococcus aureus NCIM 2079 after 18 hrs by tube dilution method; type: functional; settings: NCIM 2079, 18 h; summary of the method: as §3
Pseudomonas aeruginosa [10] = assay: Antibacterial activity against Pseudomonas aeruginosa NCIM 2034 after 18 hrs by tube dilution method; type: functional; settings: NCIM 2034, 18 h; summary of the method: as §3
Escherichia coli [11] = assay: Antibacterial activity against Escherichia coli NCIM 2065 after 18 hrs by tube dilution method; type: functional; settings: NCIM 2065, 18 h
Candida albicans [12] = assay: Antifungal activity against Candida albicans MUCC 29 after 48 hrs by tube dilution method; type: functional
Summary of the method: (§4)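 Tube dilution MIC as for bacteria (seven concentrations, 200–3.1 […]), with DMSO in place of DMF. Tubes inoculated with fungal culture and incubated 48 h at 37 °C. MIC read from presence or absence of growth.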

Microsporum audouinii [13] = assay: Antifungal activity against Microsporum audouinii MUCC 545 after 48 hrs by tube dilution method; type: functional; summary of the method: as §4
Trichophyton benhamiae [14] = assay: Antifungal activity against Trichophyton mentagrophytes MUCC 665 after 48 hrs by tube dilution method; type: functional, Arthroderma benhamiae; summary of the method: as §4
Eudrilus [15] = assay: Anthelmintic activity against Eudrilus sp. assessed as mean paralyzing time; type: functional
Summary of the method: (§5)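 Earthworms exposed to test suspensions at 2 mg mL^-1 (0.2% w/v), made by triturating compound with Tween 80 (0.5%) and distilled water, then mechanically stirred 30 min. Mebendazole suspension prepared alike as reference. Paralysis and death times recorded; death confirmed by no movement in 50 °C water. Means from triplicate sets.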

Eudrilus [16] = assay: Anthelmintic activity against Eudrilus sp. assessed as mean death time; type: functional
Summary of the method: (§6)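 Earthworms exposed to test suspensions at 2 mg mL−1, prepared by triturating compound with Tween 80 (0.5%) and distilled water, stirring 30 min, then diluting to 0.2% w/v. Mebendazole suspension was made the same way. Death was confirmed by moving worms into 50 °C warm water and looking for movement. Mean death time (min) taken from triplicate sets.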

[17] = Anthelmintic activity against Megascoplex konkanensis ICARBC 211 assessed as mean paralyzing time; type: functional; summary of the method: as §5
[18] = Anthelmintic activity against Megascoplex konkanensis ICARBC 211 assessed as mean death time; type: functional; summary of the method: as §5
Pontoscolex corethrurus [19] = assay: Anthelmintic activity against Pontoscolex corethrurus ICARBC 408 assessed as mean paralyzing time; type: functional; summary of the method: as §5
Pontoscolex corethrurus [20] = assay: Anthelmintic activity against Pontoscolex corethrurus ICARBC 408 assessed as mean death time; type: functional; summary of the method: as §6

| Structure (SMILES) | inhibition zone (IZ) (Bacillus subtilis [1]) [mm] | inhibition zone (IZ) (Staphylococcus aureus [2]) [mm] | inhibition zone (IZ) (Pseudomonas aeruginosa [3]) [mm] | inhibition zone (IZ) (Escherichia coli [4]) [mm] | inhibition zone (IZ) (Candida albicans [5]) [mm] | inhibition zone (IZ) (Microsporum audouinii [6]) [mm] | inhibition zone (IZ) (Trichophyton benhamiae [7]) [mm] | inhibition zone (IZ) (Aspergillus niger) [mm] | MIC (Bacillus subtilis [8]) [µg/mL] | MIC (Staphylococcus aureus [9]) [µg/mL] | MIC (Pseudomonas aeruginosa [10]) [µg/mL] | MIC (Escherichia coli [11]) [µg/mL] | MIC (Candida albicans [12]) [µg/mL] | MIC (Microsporum audouinii [13]) [µg/mL] | MIC (Trichophyton benhamiae [14]) [µg/mL] | Time (Eudrilus [15]) [min] | Time (Eudrilus [16]) [min] | TIME [17] [h] | TIME [18] [h] | Time (Pontoscolex corethrurus [19]) [min] | also measured |
| --- | --- | --- | --- | --- | --- | --- | --- | --- | --- | --- | --- | --- | --- | --- | --- | --- | --- | --- | --- | --- | --- |
| Cc1cc2nc(-c3c(I)cc(C(=O)N[C@@H](Cc4ccccc4)C(=O)N[C@H](C(=O)N4CCC[C@H]4C(=O)O)C(C)C)cc3I)[nH]c2cc1C | 17 | 13 | 24 | 18 | 17 | 11 | 13 | 15 | 6 (≈ 6.96 µM) | 25 (≈ 29 µM) | 12.5 (≈ 14.5 µM) | 25 (≈ 29 µM) | 6 (≈ 6.96 µM) | 12.5 (≈ 14.5 µM) | 6 (≈ 6.96 µM) | 27.1 | 44.1 | 0.44 | 0.698 | 34.13 | Time (Pontoscolex corethrurus [20]): 50.13 min |
| COC(=O)[C@@H](NC(=O)c1cc(I)c(-c2nc3cc(C)c(C)cc3[nH]2)c(I)c1)[C@@H](C)O | 20 | 13 | 23 | 16 | 19 | 8 | 10 | 15 | 6 (≈ 9.48 µM) | 12.5 (≈ 19.7 µM) | 6 (≈ 9.48 µM) | 12.5 (≈ 19.7 µM) | 6 (≈ 9.48 µM) | 25 (≈ 39.5 µM) | 10 (≈ 15.8 µM) | 31.22 | 69.45 | 0.587 | 0.987 | 40.6 | Time (Pontoscolex corethrurus [20]): 78.32 min |
| COC(=O)[C@H](C)NC(=O)[C@@H]1CCCN1C(=O)c1cc(-c2nc3ccc([N+](=O)[O-])cc3[nH]2)ccc1O | 13 | 9 | 28 | 18 | 22 | 12 | 17 | 16 | 12.5 (≈ 26 µM) | 25 (≈ 51.9 µM) | 6 (≈ 12.5 µM) | 12.5 (≈ 26 µM) | 6 (≈ 12.5 µM) | 6 (≈ 12.5 µM) | 6 (≈ 12.5 µM) | 27.23 | 35.82 | 0.438 | 0.587 | 31.98 | Time (Pontoscolex corethrurus [20]): 43.76 min |
| COC(=O)[C@H](Cc1ccc(O)cc1)NC(=O)[C@H](C)NC(=O)[C@H](Cc1c[nH]c2ccccc12)NC(=O)c1cc(-c2nc3cc(C)c(C)cc3[nH]2)ccc1O | 13 | 10 | 21 | 16 | 17 | 11 | 14 | 16 | 12.5 (≈ 17.4 µM) | 12.5 (≈ 17.4 µM) | 6 (≈ 8.37 µM) | 12.5 (≈ 17.4 µM) | 6 (≈ 8.37 µM) | 12.5 (≈ 17.4 µM) | 6 (≈ 8.37 µM) | 13.41 | 24.07 | 0.228 | 0.379 | 17.6 | Time (Pontoscolex corethrurus [20]): 29.34 min |
| Cc1cc2nc(-c3c(I)cc(C(=O)N[C@@H](C)C(=O)N[C@@H](Cc4ccc(O)cc4)C(=O)NCC(=O)O)cc3I)[nH]c2cc1C | 16 | 13 | 23 | 18 | 16 | 9 | 15 | 15 | 6 (≈ 7.41 µM) | 12.5 (≈ 15.4 µM) | 6 (≈ 7.41 µM) | 12.5 (≈ 15.4 µM) | 6 (≈ 7.41 µM) | 12.5 (≈ 15.4 µM) | 12.5 (≈ 15.4 µM) | 26.25 | 45.22 | 0.454 | 0.676 | 35.42 | Time (Pontoscolex corethrurus [20]): 47.45 min |
| COC(=O)CNC(=O)[C@H](Cc1ccc(O)cc1)NC(=O)[C@H](C)NC(=O)c1cc(I)c(-c2nc3cc(C)c(C)cc3[nH]2)c(I)c1 | 15 | 12 | 20 | 17 | 15 | 9 | 13 | 15 | 6 (≈ 7.29 µM) | 12.5 (≈ 15.2 µM) | 6 (≈ 7.29 µM) | 12.5 (≈ 15.2 µM) | 6 (≈ 7.29 µM) | 12.5 (≈ 15.2 µM) | 12.5 (≈ 15.2 µM) | 27.42 | 45.3 | 0.472 | 0.652 | 34.13 | Time (Pontoscolex corethrurus [20]): 48.24 min |
| COC(=O)CNC(=O)CNC(=O)c1cc(-c2nc3ccc([N+](=O)[O-])cc3[nH]2)ccc1O | 9 | 9 | 22 | 16 | 18 | 13 | 15 | 17 | 25 (≈ 58.5 µM) | 12.5 (≈ 29.2 µM) | 6 (≈ 14 µM) | 12.5 (≈ 29.2 µM) | 6 (≈ 14 µM) | 6 (≈ 14 µM) | 6 (≈ 14 µM) | 25.74 | 36.77 | 0.461 | 0.608 | 31.38 | Time (Pontoscolex corethrurus [20]): 42.45 min |
